Test results: ChEMBL document CHEMBL5344453, “Selective Recognition of c-KIT 1 G-Quadruplex by Structural Tuning of Heteroaromatic Scaffolds and Side Chains” (ACS Med Chem Lett, 2024)
Activity calls are given as the source filed them. The calls are words filed in the database; no cut-off is given here.

How the values were obtained:
Quadruplex DNA [1] = experiment: Binding affinity to G-quadruplex BCL-2 5-FAM-AGGGGCGGGCGCGGGAGGAAGGGGGCGGGAGCGGGGCTG-TAMRA-3 (unknown origin) assessed as dissociation constant by measuring thermogram by isothermal titration calorimetry (ITC) assay; type: nucleic-acid assay
In short: (§1)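 ITC of ligand binding to folded G4 in 100 mM Tris-KCl buffer, pH 7.4. Kd and stoichiometry were obtained from the isothermal heat curve and binding isotherm.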

Quadruplex DNA [2] = experiment: Stabilization of G-quadruplex BCL2 5-FAM-AGGGGCGGGCGCGGGAGGAAGGGGGCGGGAGCGGGGCTG-TAMRA-3 (unknown origin) assessed as change in melting temperature at 10 uM incubated for 1 hr in dark condition by FRET-based melting assay; type: nucleic-acid assay
In short: (§2)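 FRET melting of dual-fluorophore (FAM/TAMRA) tagged G-quadruplex (200 nM) in 60 mM potassium cacodylate, pH 7.4. The screen used 1 μM ligand; dose series used 1, 3, 5, 7 and 10 μM. ΔTm was taken against the Tm of the same oligonucleotide without ligand.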

Quadruplex DNA [3] = experiment: Binding affinity to excessive G-quadruplex c-KIT1 5-FAM-GGGAGGGCGCTGGGAGGAGGG-TAMRA-3 (unknown origin) assessed as fold increase in fluorescence intensity at 1 uM incubated for 1 hr in dark condition by fluorescence spectroscopy assay; type: nucleic-acid assay
In short: (§3)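 Fluorimetric titration in 100 mM Tris-KCl buffer, pH 7.4. Ligand fixed at 1.0 μM and titrated with increasing concentrations of each G-quadruplex until fluorescence saturation. The fold increase in ligand fluorescence intensity was read, and Kd was derived from the titration plot.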

[4] = Reduction of c-KIT protein expression in human K562 cells at 3 uM measured after 24 hrs by Western blotting analysis relative to control; type: functional
In short: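 K562 cells were treated with ligand (3 and 6 μM or 5.5 and 11 μM). c-KIT protein was measured by Western blot with GAPDH as the housekeeping reference, relative to control.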

Quadruplex DNA [5] = experiment: Binding affinity to G-quadruplex c-KIT1 5-FAM-GGGAGGGCGCTGGGAGGAGGG-TAMRA-3 (unknown origin) assessed as stability by CD spectra analysis; type: nucleic-acid assay
Quadruplex DNA [6] = experiment: Stabilization of G-quadruplex c-KIT1 5-FAM-GGGAGGGCGCTGGGAGGAGGG-TAMRA-3 (unknown origin) assessed as change in melting temperature at 3 uM incubated for 1 hr in dark condition by FRET-based melting assay; type: nucleic-acid assay; in short: as §2
K562 [7] = experiment: Attenuation of proto-oncogene expression in human c-KIT-positive K562 cells assessed as reduction in c-MYC oncogene expression at 6 uM measured after 24 hrs by qRT-PCR analysis relative to control; type: functional
In short: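 K562 cells treated 24 h at two doses per ligand (3 and 6 μM, 5.5 and 11 μM; positive control 2 and 4 μM). c-KIT, c-MYC and BCL-2 mRNA measured by qRT-PCR and normalized to housekeeping gene 18s, relative to untreated control.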

Quadruplex DNA [8] = experiment: Binding affinity to G-quadruplex c-KIT 2 5-FAM-GGGCGGGCGCGAGGGAGGGG-TAMRA-3 (unknown origin) assessed as dissociation constant by measuring thermogram by isothermal titration calorimetry (ITC) assay; type: nucleic-acid assay; in short: as §1
K562 [9] = experiment: Induction of apoptosis in human K562 cells assessed as cell death at 6 uM incubated for 24 hrs by FITC-Annexin V and PI analysis relative to control; type: functional
In short: (§4)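 K562 cells after ligand treatment dual-stained with annexin V and propidium iodide. Apoptotic cell populations (early and late) scored by flow cytometry dot plot analysis.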

K562 [10] = experiment: Induction of cell cycle arrest in human K562 cells assessed as accumulation at G0/G1 phase at 6 uM incubated for 24 hrs by propidium iodide based assay; type: functional
In short: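 K562 cells were treated with ligand (3 and 6 μM or 5.5 and 11 μM) and stained with propidium iodide. The fraction of cells in each cell-cycle phase was determined by flow cytometry.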

K562 [11] = experiment: Induction of apoptosis in human K562 cells assessed as cell death at 3 uM incubated for 24 hrs by FITC-Annexin V and PI based flow cytometry relative to control; type: functional; in short: as §4
Quadruplex DNA [12] = experiment: Binding affinity to G-quadruplex h-TELO 5-FAM-TTGGGTTAGGGTTAGGGTTAGGGA-TAMRA-3 (unknown origin) assessed as dissociation constant by measuring thermogram by isothermal titration calorimetry (ITC) assay; type: nucleic-acid assay; in short: as §1
[13] = Reduction of c-KIT oncogene expression in human K562 cells transfected with c-KIT plasmid construct assessed as reduction in luciferase expression at 3 uM measured after 36 hrs by luciferase reporter assay; type: functional
In short: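 K562 cells were transfected with luciferase plasmids carrying the c-KIT, c-MYC or BCL-2 promoter G4. They were then treated with ligand (3 and 6 μM or 5.5 and 11 μM), and relative luciferase expression was measured.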

[14] = Reduction of c-MYC oncogene expression in human K562 cells transfected with c-MYC plasmid construct assessed as reduction in luciferase expression at 3 uM measured after 36 hrs by luciferase reporter assay; type: functional
In short: (§5)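 Promoter luciferase reporter: K562 cells transfected with a c-MYC promoter G4-containing luciferase-expressing plasmid, then ligand-treated at two doses each (3 and 6 μM, or 5.5 and 11 μM); read-out as relative luciferase expression, reported as percent reduction.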

Quadruplex DNA [15] = experiment: Binding affinity to G-quadruplex c-KIT1 5-FAM-GGGAGGGCGCTGGGAGGAGGG-TAMRA-3 (unknown origin) assessed as dissociation constant by fluorescence spectroscopy assay; type: nucleic-acid assay
[16] = Reduction of c-MYC oncogene expression in human K562 cells transfected with c-MYC plasmid construct assessed as reduction in luciferase expression at 6 uM measured after 36 hrs by luciferase reporter assay; type: functional; in short: as §5
Quadruplex DNA [17] = experiment: Binding affinity to G-quadruplex c-KIT 2 5-FAM-GGGCGGGCGCGAGGGAGGGG-TAMRA-3 (unknown origin) assessed as dissociation constant by fluorescence spectroscopy assay; type: nucleic-acid assay
In short: (§6)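 Fluorimetric titration of ligand held at 1.0 μM with increasing concentrations of G4 or dsDNA until saturation. Change in ligand fluorescence intensity was fitted for Kd. Run in 100 mM Tris-KCl buffer, pH 7.4.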

[18] = Cytotoxicity against HEK293 cells assessed as cell viability measured after 24 hrs by XTT formazan assay; type: toxicity, cell-based; settings: human
Quadruplex DNA [19] = experiment: Stabilization of G-quadruplex VEGF 5-FAM-CGGGGCGGGCCGGGGGCGGGGT-TAMRA-3 (unknown origin) assessed as change in melting temperature at 10 uM incubated for 1 hr in dark condition by FRET-based melting assay; type: nucleic-acid assay; in short: as §2
Quadruplex DNA [20] = experiment: Binding affinity to G-quadruplex c-MYC 5-FAM-TGGGGAGGGTGGGGAGGGTGGGGAAGG-TAMRA-3 (unknown origin) assessed as dissociation constant by fluorescence spectroscopy assay; type: nucleic-acid assay; in short: as §6
Quadruplex DNA [21] = experiment: Binding affinity to excessive G-quadruplex VEGF 5-FAM-CGGGGCGGGCCGGGGGCGGGGT-TAMRA-3 (unknown origin) assessed as fold increase in fluorescence intensity at 1 uM incubated for 1 hr in dark condition by fluorescence spectroscopy assay; type: nucleic-acid assay; in short: as §3
Quadruplex DNA [22] = experiment: Stabilization of 5-FAM/3-TAMRA labelled G-quadruplex c-KIT1 5-FAM-GGGAGGGCGCTGGGAGGAGGG-TAMRA-3 (unknown origin) assessed as change in melting temperature incubated for 1 hr in dark condition by FRET-based melting assay; type: nucleic-acid assay; settings: dose 1-10 µM; in short: as §2

## CN(C)CCCNC(=O)c1ccc(-n2cc(-c3ccc4[nH]c5ccccc5c4c3)nn2)cc1
Quadruplex DNA [1]
  Kd: 10.8 µM
Quadruplex DNA [2]
  ΔTm: 12.1 °C
Quadruplex DNA [3]
  fold change (FC): 5.2
[4]
  inhibition at 3 µM: 23.3%
Quadruplex DNA [5]
  Activity: Active
Quadruplex DNA [6]
  ΔTm: 22.6 °C
K562 [7]
  inhibition at 6 µM: 19%
Quadruplex DNA [8]
  Kd: 20.9 µM
K562 [9]
  Activity: 63%
K562 [10]
  Activity: 79.7%
K562 [11]
  Activity: 35%
Quadruplex DNA [12]
  Kd: 17.4 µM
[13]
  inhibition at 3 µM: 22%
[14]
  inhibition at 3 µM: 6%
Quadruplex DNA [15]
  Kd: 1.4 µM
[16]
  inhibition at 6 µM: 12.3%
Quadruplex DNA [17]
  Kd: 2.8 µM
[18]
  IC50 at 24 h: > 50 µM
Quadruplex DNA [19]
  ΔTm: 11.2 °C
Quadruplex DNA [20]
  Kd: 2.7 µM
Quadruplex DNA [21]
  fold change (FC): 2.1
Quadruplex DNA [22]
  Activity: Dose-Dependent Effect
